Results as given in PubChem BioAssay AID624313 (The Scripps Research Institute Molecular Screening Center, 2012).
Calls of active or inactive are those of the source.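 How the source made its calls: active means reporter absorbance over solvent-only wells above 1.25 at every tested dose; inactive means the rest.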

Test system: HEK293 CYP11A1 promoter CAT reporter, ELISA absorbance
Assay: CYP11A1 reporter increase in DAX-1/SF-1 cells – cell-based, absorbance, CAT reporter, HEK293, counter-screen for DAX1 inhibitor project, late-stage follow-up (AID 624313)
Details: at 100 µM (top of the series)
Summary of the method: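 Material: HEK293 cells carrying DAX-1, SF-1 and CYP11A1-promoter CAT reporter plasmids | Dosing: Three doses, 1:2 steps from 100 µM | Signal: CAT EIA absorbance | Evaluation: CAT signal relative to DMSO-treated wells | Controls: pSG5 empty-vector positive control, DMSO reference | Replication: Each dose tested in triplicate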

Row | Structure (SMILES) | relative activity ratio
1 | Cn1c(=O)n(C)c2cc(C(=O)Nc3ccc4c(c3)OCO4)ccc21 | 0.52 (inactive)
2 | Cn1c(=O)n(C)c2cc(C(=O)Nc3ccc4c(c3)OCCO4)ccc21 | 0.27 (inactive)
